According to ChEMBL document CHEMBL1156217, “Antioxidant and antiproliferative activities of hydroxyl-substituted Schiff bases” (Bioorg Med Chem Lett, 2010):
Active and inactive are the calls of the source. The rule behind the calls is not given here.

Tested on: not listed separately
Assay: Antioxidant activity assessed as against AAPH-induced oxidative damage of pBR322 plasmid DNA assessed as single strand breakage at 10 uM by gel electrophoresis
Type: functional
Details: not given
Outline: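 Supercoiled pBR322 plasmid DNA (100 ng) incubated with AAPH and/or test compound in PBS, pH 7.4, at 37 °C for 60 min. Strand breakage was assessed by agarose gel electrophoresis as conversion of the supercoiled form to open-circular (single-strand break) and linear (double-strand break) DNA.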

SMILES	Activity
Oc1ccc(/N=C/c2ccc(O)c(O)c2)cc1	Active
Oc1ccc(/C=C/c2cc(O)cc(O)c2)cc1 [RESVERATROL]	Active

Tested on: not listed separately
Assay: Antioxidant activity assessed as galvinoxyl radical scavenging activity in ethyl acetate by UV-visible spectroscopy
Type: functional
Details: not given
Outline: (§1)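 The rate constant k (M−1 s−1) came from the slope of pseudo-first-order kobs against compound concentration. Some rates were instead taken from second-order kinetics at a 1/1 compound/GO• ratio. Values are mean±SD of three determinations.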

SMILES	Activity [M⁻¹ s⁻¹]
Oc1ccccc1/C=N/c1ccccc1 [2-((PHENYLIMINO)METHYL)PHENOL]	0.01
Oc1ccc(/N=C/c2ccc(O)c(O)c2)cc1	1080
COc1ccc(/N=C/c2ccc(O)cc2)cc1	1.1
Oc1ccc(/C=C/c2cc(O)cc(O)c2)cc1 [RESVERATROL]	13.4
Oc1ccc(/N=C/c2ccccc2)cc1 [4-(BENZYLIDENEAMINO)PHENOL]	31.9

Tested on: not listed separately
Assay: Antioxidant activity assessed as galvinoxyl radical scavenging activity in methanol by UV-visible spectroscopy
Type: functional
Details: not given
Outline: as §1

SMILES	Activity [M⁻¹ s⁻¹]
Oc1ccccc1/C=N/c1ccccc1 [2-((PHENYLIMINO)METHYL)PHENOL]	0.04
Oc1ccc(/N=C/c2ccc(O)c(O)c2)cc1	14800
COc1ccc(/N=C/c2ccc(O)cc2)cc1	2.48
Oc1ccc(/C=C/c2cc(O)cc(O)c2)cc1 [RESVERATROL]	42
Oc1ccc(/N=C/c2ccccc2)cc1 [4-(BENZYLIDENEAMINO)PHENOL]	120

Tested on: not listed separately
Assay: Stability in PBS at pH 7.4 by UV-visible spectroscopy
Type: physicochemical
Details: buffer

Stability	SMILES
Unstable	Oc1ccc(/N=C/c2ccc(O)c(O)c2)cc1

Tested on: not listed separately
Assay: Stability in PBS at pH 7.4 by UV-visible spectroscopy in presence of HSA
Type: physicochemical
Details: buffer

Stability	SMILES
Stable	Oc1ccc(/N=C/c2ccc(O)c(O)c2)cc1

Tested on: HepG2
Assay: Growth inhibition of human HepG2 cells after 72 hrs by sulforhodamine B assay
Type: functional, cell-based
Details: HepG2, 72 h

SMILES	IC50 [µM]
COc1cc([C@@H]2c3cc4c(cc3[C@@H](O[C@@H]3O[C@@H]5CO[C@@H](C)O[C@H]5[C@H](O)[C@H]3O)[C@H]3COC(=O)[C@H]23)OCO4)cc(OC)c1O [ETOPOSIDE]	4.1
Oc1ccccc1/C=N/c1ccccc1 [2-((PHENYLIMINO)METHYL)PHENOL]	> 300
Oc1ccc(/C=C/c2cc(O)cc(O)c2)cc1 [RESVERATROL]	79.6
Oc1ccc(/N=C/c2ccccc2)cc1 [4-(BENZYLIDENEAMINO)PHENOL]	108

The remaining lines, values ahead:

IC50 [µM]	SMILES
5.6	Oc1ccc(/N=C/c2ccc(O)c(O)c2)cc1
> 300	COc1ccc(/N=C/c2ccc(O)cc2)cc1
